# Assay results from ChEMBL document CHEMBL1909506, “Synthesis and anti-tumor activities of N'-benzylidene-2-(4-oxothieno[2,3-d]pyrimidin-3(4H)-yl)acetohydrazone derivatives” (Bioorg Med Chem Lett, 2011).
# Activity calls are given as the source filed them. The calls are words filed in the database; no cut-off is given here.
# Experiments:
# MDA-MB-231 [1] = test: Cytotoxicity against human MDA-MB-231 cells assessed as growth inhibition at 20 uM after 48 hrs by MTT assay; type: functional; settings: MDA-MB-231, 48 h, read-out: GI
# Outline: (§1)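 Single-concentration screen at 20 µM. Cell growth inhibition read by standard MTT assay after 48 h treatment and expressed as inhibition ratio.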
# HeLa [2] = test: Cytotoxicity against human HeLa cells assessed as growth inhibition at 20 uM after 48 hrs by MTT assay; type: functional; settings: read-out: GI; outline: as §1
# A549 [3] = test: Cytotoxicity against human A549 cells assessed as growth inhibition at 20 uM after 48 hrs by MTT assay; type: functional; settings: for inhibition of growth at 20 µM: A549, 48 h, read-out: GI; outline: as §1
# HeLa [4] = test: Cytotoxicity against human HeLa cells assessed as growth inhibition after 48 hrs by MTT assay; type: functional, cell-based
# Outline: (§2)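 Dose-response MTT assay, 48 h exposure. Compounds run at multiple concentrations; IC50 taken as the concentration giving 50% growth inhibition. HEK-293T (human embryonic kidney cells transformed with adenovirus 5 DNA and SV40 large T-antigen) served as the normal-cell model.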
# HeLa [5] = test: Induction of apoptosis in human HeLa cells assessed as increase in level of cleaved PARP at 20 uM after 12 hrs by immunoblotting; type: functional, cell-based
# MDA-MB-231 [6] = test: Cytotoxicity against human MDA-MB-231 cells assessed as growth inhibition after 48 hrs by MTT assay; type: functional, cell-based; settings: for IC50: MDA-MB-231, 48 h; outline: as §2
# HeLa [7] = test: Induction of apoptosis in human HeLa cells assessed as increase in level of cleaved caspase-3 at 20 uM after 12 hrs by immunoblotting; type: functional, cell-based
# [8] = molecular target: Induced myeloid leukemia cell differentiation protein Mcl-1 (Homo sapiens) (UniProt Q07820); test: Inhibition of mouse/human MCL1 expressed in Escherichia coli BL21 at 1 uM to 50 uM using FAM-labeled Bid-BH3 as tracer by fluorescence polarization assay
# HEK-293T = test: Cytotoxicity against human HEK293T cells assessed as growth inhibition after 48 hrs by MTT assay; type: cell-based; outline: as §2
# [9] = molecular target: Induced myeloid leukemia cell differentiation protein Mcl-1 (Homo sapiens) (UniProt Q07820); test: Inhibition of mouse/human MCL1 expressed in Escherichia coli BL21 at 50 uM using FAM-labeled Bid-BH3 as tracer by fluorescence polarization assay
# A549 [10] = test: Cytotoxicity against human A549 cells assessed as growth inhibition after 48 hrs by MTT assay; type: functional, cell-based; settings: for IC50: A549, 48 h; outline: as §2
# HeLa [11] = test: Induction of apoptosis in human HeLa cells assessed as sub-diploid DNA content at 20 uM after 24 hrs using PI staining by flow cytometry (reference value: 6%); type: functional
# HeLa [12] = test: Induction of apoptosis in human HeLa cells at 20 uM after 24 hrs using PI staining by flow cytometry relative to control; type: functional
compound,measurement,setting,value
Cc1cc(-c2csc3ncn(CC(=O)N/N=C/c4ccc(Cl)c(F)c4)c(=O)c23)ccc1Cl,inhibition of growth at 20 µM,MDA-MB-231 [1],74%
same,inhibition of growth at 20 µM,HeLa [2],52%
same,inhibition of growth at 20 µM,A549 [3],51%
same,IC50,HeLa [4],15 µM
same,growth inhibition (GI),HeLa [4],Dose-dependent effect
same,Activity,HeLa [5],Active
same,growth inhibition (GI),MDA-MB-231 [6],Dose-dependent effect
same,IC50,MDA-MB-231 [6],16 µM
same,Activity,HeLa [7],Active
same,inhibition,[8],inactive
same,IC50,HEK-293T,> 50 µM
same,inhibition,[9],40%
same,growth inhibition (GI),A549 [10],Dose-dependent effect
same,IC50,A549 [10],17 µM
same,Activity,HeLa [11],27%
O=C(Cn1cnc2sc3c(c2c1=O)CCCCC3)N/N=C/c1ccc(Cl)c([N+](=O)[O-])c1,inhibition of growth at 20 µM,MDA-MB-231 [1],66%
same,inhibition of growth at 20 µM,HeLa [2],96%
same,growth inhibition (GI),A549 [3],inactive
same,IC50,HeLa [4],6 µM
same,IC50,MDA-MB-231 [6],23 µM
same,inhibition,[8],inactive
same,IC50,HEK-293T,> 50 µM
same,Activity,HeLa [12],6%
same,IC50,A549 [10],> 50 µM
O=C(Cn1cnc2scc(-c3ccc4ccccc4c3)c2c1=O)N/N=C/c1ccc(Cl)c([N+](=O)[O-])c1,inhibition of growth at 20 µM,MDA-MB-231 [1],55%
same,inhibition of growth at 20 µM,HeLa [2],69%
same,inhibition of growth at 20 µM,A549 [3],69%
same,IC50,HeLa [4],24 µM
same,growth inhibition (GI),HeLa [4],Dose-dependent effect
same,Activity,HeLa [5],Active
same,growth inhibition (GI),MDA-MB-231 [6],Dose-dependent effect
same,IC50,MDA-MB-231 [6],20 µM
same,Activity,HeLa [7],Active
same,inhibition,[8],inactive
same,IC50,HEK-293T,> 50 µM
same,growth inhibition (GI),A549 [10],Dose-dependent effect
same,IC50,A549 [10],13 µM
same,Activity,HeLa [11],20%
O=C(Cn1cnc2scc(-c3ccccc3)c2c1=O)N/N=C/c1ccc(Cl)c([N+](=O)[O-])c1,inhibition of growth at 20 µM,MDA-MB-231 [1],29%
same,inhibition of growth at 20 µM,HeLa [2],64%
same,inhibition of growth at 20 µM,A549 [3],66%
same,IC50,HeLa [4],11 µM
same,growth inhibition (GI),HeLa [4],Dose-dependent effect
same,growth inhibition (GI),MDA-MB-231 [6],Dose-dependent effect
same,IC50,MDA-MB-231 [6],20 µM
same,inhibition,[8],inactive
same,IC50,HEK-293T,> 50 µM
same,Activity,HeLa [12],8%
same,growth inhibition (GI),A549 [10],Dose-dependent effect
same,IC50,A549 [10],16 µM
